# According to ChEMBL document CHEMBL5108039, “Piperazine tethered bergenin heterocyclic hybrids: design, synthesis, anticancer activity, and molecular docking studies” (RSC Med Chem, 2022):
# Active and inactive are the calls of the source. The calls are words filed in the database; no cut-off is given here.
# Legend:
# [1] = tested on: CAL-27; experiment: Cell cycle arrest in human CAL-27 cells assessed as accumulation at G0/G1 phase at 16 uM incubated for 24 hrs by flow cytometry (reference value: 77.6 %); assay type: functional
# [2] = tested on: CAL-27; experiment: Cell cycle arrest in human CAL-27 cells assessed as accumulation at S phase at 16 uM incubated for 24 hrs by flow cytometry (reference value: 3.6 %); assay type: functional
# [3] = tested on: CAL-27; experiment: Cell cycle arrest in human CAL-27 cells assessed as accumulation at S phase at 32 uM incubated for 24 hrs by flow cytometry (reference value: 3.6 %); assay type: functional
# [4] = tested on: SCC-9; experiment: Cell cycle arrest in human SCC-9 cells assessed as accumulation at S phase at 16.2 uM incubated for 24 hrs by flow cytometry (reference value: 14.4 %); assay type: functional
# [5] = tested on: SCC-9; experiment: Cell cycle arrest in human SCC-9 cells assessed as accumulation at S phase at 32.4 uM incubated for 24 hrs by flow cytometry (reference value: 14.4 %); assay type: functional
# [6] = tested on: SCC-9; experiment: Cell cycle arrest in human SCC-9 cells assessed as accumulation at G2/M phase at 16.2 uM incubated for 24 hrs by flow cytometry (reference value: 14.2 %); assay type: functional
# [7] = tested on: SCC-9; experiment: Cell cycle arrest in human SCC-9 cells assessed as accumulation at G2/M phase at 32.4 uM incubated for 24 hrs by flow cytometry (reference value: 14.2 %); assay type: functional
# [8] = tested on: CAL-27; experiment: Induction of apoptosis in human CAL-27 cells assessed as live cells at 16 uM incubated for 24 hrs by Annexin V-FITC/PI staining based flow cytometric analysis (reference value: 99.8 %); assay type: functional
# Outline: (§1)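 CAL27 cells were treated with vehicle, doxorubicin or test compounds at 10–63 μM, and apoptosis was assessed by annexin V–FITC/PI staining with flow cytometry. Cells were scored as live, early apoptotic, late apoptotic or necrotic. The vehicle was DMSO (0.01%).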
# [9] = tested on: CAL-27; experiment: Induction of apoptosis in human CAL-27 cells assessed as late apoptotic cells at 16 uM incubated for 24 hrs by Annexin V-FITC/PI staining based flow cytometric analysis (reference value: 0.1 %); assay type: functional; outline: as §1
# [10] = tested on: CAL-27; experiment: Induction of apoptosis in human CAL-27 cells assessed as necrotic cells at 16 uM incubated for 24 hrs by Annexin V-FITC/PI staining based flow cytometric analysis (reference value: 0.0 %); assay type: functional; outline: as §1
# [11] = tested on: CAL-27; experiment: Induction of apoptosis in human CAL-27 cells assessed as early apoptotic cells at 32 uM incubated for 24 hrs by Annexin V-FITC/PI staining based flow cytometric analysis (reference value: 0.1 %); assay type: functional; outline: as §1
# [12] = tested on: CAL-27; experiment: Induction of apoptosis in human CAL-27 cells assessed as late apoptotic cells at 32 uM incubated for 24 hrs by Annexin V-FITC/PI staining based flow cytometric analysis (reference value: 0.1 %); assay type: functional; outline: as §1
# [13] = tested on: CAL-27; experiment: Induction of apoptosis in human CAL-27 cells assessed as necrotic cells at 32 uM incubated for 24 hrs by Annexin V-FITC/PI staining based flow cytometric analysis (reference value: 0.0 %); assay type: functional
# [14] = tested on: SCC-9; experiment: Induction of apoptosis in human SCC-9 cells assessed as necrotic cells at 16.2 uM incubated for 24 hrs by Annexin V-FITC/PI staining based flow cytometric analysis (reference value: 0.1 %); assay type: functional
# [15] = tested on: SCC-9; experiment: Induction of apoptosis in human SCC-9 cells assessed as live cells at 32.4 uM incubated for 24 hrs by Annexin V-FITC/PI staining based flow cytometric analysis (reference value: 95.7 %); assay type: functional
# [16] = tested on: SCC-9; experiment: Induction of apoptosis in human SCC-9 cells assessed as necrotic cells at 32.4 uM incubated for 24 hrs by Annexin V-FITC/PI staining based flow cytometric analysis (reference value: 0.1 %); assay type: functional
# [17] = tested on: CAL-27; experiment: Induction of apoptosis in human CAL-27 cells assessed as downregulation of Oct-4 gene expression at 16 uM by qRT-PCR analysis; assay type: functional, cell-based
# Outline: (§2)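 CAL27 cells were treated with test compounds at several concentrations. Relative expression of vimentin, E-cad, Nanog, Oct-4, Bax and BcL-2 was measured by qRT-PCR against vehicle-treated control cells.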
# [18] = tested on: CAL-27; experiment: Induction of apoptosis in human CAL-27 cells assessed as downregulation of Oct-4 gene expression at 32 uM by qRT-PCR analysis; assay type: functional, cell-based; outline: as §2
# [19] = tested on: CAL-27; experiment: Induction of apoptosis in human CAL-27 cells assessed as downregulation of BcL-2 gene expression at 16 uM by qRT-PCR analysis; assay type: functional, cell-based; outline: as §2
# [20] = tested on: CAL-27; experiment: Induction of apoptosis in human CAL-27 cells assessed as upregulation of E-cad gene expression at 16 uM by qRT-PCR analysis; assay type: functional, cell-based
# Outline: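 CAL27 cells were treated with test agents at different concentrations. Relative mRNA levels of vimentin, E-cad, Nanog, Oct-4, Bax and Bcl-2 were then quantified by qRT-PCR as apoptosis, EMT and stemness markers.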
# [21] = tested on: SCC-9; experiment: Induction of apoptosis in human SCC-9 cells assessed as downregulation of vimentin gene expression at 16 uM by qRT-PCR analysis; assay type: functional, cell-based
# [22] = tested on: SCC-9; experiment: Induction of apoptosis in human SCC-9 cells assessed as downregulation of BcL-2 gene expression at 32 uM by qRT-PCR analysis; assay type: functional, cell-based
# [23] = tested on: SCC-9; experiment: Induction of apoptosis in human SCC-9 cells assessed as upregulation of Bax gene expression at 16 uM by qRT-PCR analysis; assay type: functional, cell-based
smiles,measurement,setting,value
COc1ccc(-c2csc(NC(=O)CN3CCN(Cc4c(O)c(OC)c(O)c5c4C(=O)OC4C5O[C@H](CO)[C@@H](O)[C@@H]4O)CC3)n2)cc1 (stereo partly drawn),Activity,[1],85.5%
same,Activity,[2],2.1%
same,Activity,[3],3.1%
same,Activity,[4],16%
same,Activity,[5],12.4%
same,Activity,[6],10.6%
same,Activity,[7],10.5%
same,Activity,[8],94.5%
same,Activity,[9],2%
same,Activity,[10],0.9%
same,Activity,[11],2.8%
same,Activity,[12],4.3%
same,Activity,[13],1.9%
same,Activity,[14],9.2%
same,Activity,[15],42.8%
same,Activity,[16],33.8%
same,Activity,[17],Active
same,Activity,[18],Active
same,Activity,[19],Active
same,Activity,[20],Active
same,Activity,[21],Active
same,Activity,[22],Active
same,Activity,[23],Active
